Source: ChEMBL document CHEMBL1629439, “High-throughput identification of antibacterials against methicillin-resistant Staphylococcus aureus (MRSA) and the transglycosylase” (Bioorg Med Chem, 2010)
Values after ≈ are worked out from the molar mass of the structure shown.

Assays:
[1] = system: Staphylococcus aureus; experiment: Antimicrobial activity against oxacillin- and methicillin-resistant Staphylococcus aureus isolate Sa-OXA-R2 after 18 to 24 hrs by alamar blue assay; format: functional
In short: (§1)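 Broth microdilution per NCCLS standard, Mueller-Hinton broth, 8-point twofold dilutions; exponentially growing cells at 5 10^5 cells/ml with compound, 18–24 h at 37 C; 20% Alamar blue added, fluorescence read; MIC90 taken as lowest concentration preventing at least 90% growth.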

[2] = system: Bacillus subtilis; experiment: Antimicrobial activity against Bacillus subtilis ATCC 23857 after 18 to 24 hrs by alamar blue assay; format: functional
In short: (§2)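 Broth microdilution per NCCLS in Mueller-Hinton broth, 8-point twofold dilutions, 384-well format. Exponential-phase cells at 5 × 10^5 cells/ml incubated with compound 18–24 h at 37 °C, then 20% Alamar blue added and fluorescence read. MIC90 taken as the lowest concentration preventing at least 90% bacterial growth.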

[3] = system: Escherichia coli; experiment: Antimicrobial activity against Escherichia coli ATCC […] after 18 to 24 hrs by alamar blue assay; format: functional; conditions: Escherichia coli; read-out: MIC; in short: as §2
[4] = system: Pseudomonas aeruginosa; experiment: Antimicrobial activity against Pseudomonas aeruginosa ATCC 25619 after 18 to 24 hrs by alamar blue assay; format: functional; conditions: Pseudomonas aeruginosa, ATCC 25619; read-out: MIC; in short: as §2
[5] = system: Acinetobacter baumannii; experiment: Antimicrobial activity against Acinetobacter baumannii ATCC 49139 after 18 to 24 hrs by alamar blue assay; format: functional; conditions: Acinetobacter baumannii, ATCC 49139; read-out: MIC; in short: as §2
[6] = system: Stenotrophomonas maltophilia; experiment: Antimicrobial activity against Stenotrophomonas maltophilia ATCC 13637 after 18 to 24 hrs by alamar blue assay; format: functional; conditions: Stenotrophomonas maltophilia, ATCC 13637; read-out: MIC; in short: as §2
[7] = system: Serratia marcescens; experiment: Antimicrobial activity against Serratia marcescens ATCC 14756 after 18 to 24 hrs by alamar blue assay; format: functional; conditions: Serratia marcescens, ATCC 14756; read-out: MIC; in short: as §2
[8] = system: Mycolicibacterium smegmatis; experiment: Antimicrobial activity against Mycobacterium smegmatis BCRC 11565 after 18 to 24 hrs by alamar blue assay; format: functional; conditions: Mycolicibacterium smegmatis, BCRC 11565; read-out: MIC; in short: as §2
[9] = Inhibition of transglycosylase assessed as inhibition of NBD- labelled lipid II polymerization
In short: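 100 µM NBD-labelled lipid II incubated 30 min with full-length PBP (EC, SA or Mtb) and 10 ng/µl N-acetylmuramidase in 50 mM Tris-HCl pH 8.0, 10 mM MgCl2, 0.1% Triton X-100, 10% DMSO, 15% MeOH. Supernatant run on anion-exchange HPLC with 20 mM–0.5 M ammonium acetate gradient. Inhibition calculated from substrate peak-area percentage. IC50 determined. S. aureus strains share one SA enzyme.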

[10] = system: Staphylococcus aureus; experiment: Antimicrobial activity against methicillin-resistant Staphylococcus aureus isolate NTUH4722 after 18 to 24 hrs by alamar blue assay; format: functional; in short: as §1
[11] = system: Staphylococcus aureus; experiment: Antimicrobial activity against methicillin-resistant Staphylococcus aureus ATCC 33592 after 18 to 24 hrs by alamar blue assay; format: functional; conditions: Staphylococcus aureus, ATCC 33592; read-out: MIC; in short: as §1
[12] = system: Staphylococcus aureus; experiment: Antimicrobial activity against Staphylococcus aureus ATCC 29213 after 18 to 24 hrs by alamar blue assay

SMILES	MIC [1]	MIC [2]	MIC [3]	MIC [4]	MIC [5]	MIC [6]	MIC [7]	MIC [8]	IC90 [9]	MIC [10]	MIC [11]	MIC [12]
Cc1ccc(C(C)C)cc1Oc1ccc(Cl)cc1NC(=O)c1cc(Cl)cc(Br)c1O	≤ 0.03 µg/mL	< 0.03 µg/mL	8 µg/mL (≈ 15.7 µM)	16 µg/mL (≈ 31.4 µM)	16 µg/mL (≈ 31.4 µM)	16 µg/mL (≈ 31.4 µM)	16 µg/mL (≈ 31.4 µM)	0.5 µg/mL (≈ 0.982 µM)	50 µM	≤ 0.03 µg/mL	0.5 µg/mL (≈ 0.982 µM)	1 µg/mL (≈ 1.96 µM)
Cc1ccc(C(C)C)c(Oc2ccccc2NC(=O)c2cc(Br)cc(Br)c2O)c1	≤ 0.03 µg/mL	< 0.03 µg/mL	8 µg/mL (≈ 15.4 µM)	16 µg/mL (≈ 30.8 µM)	16 µg/mL (≈ 30.8 µM)	16 µg/mL (≈ 30.8 µM)	16 µg/mL (≈ 30.8 µM)	0.5 µg/mL (≈ 0.963 µM)	50 µM	≤ 0.03 µg/mL	4 µg/mL (≈ 7.7 µM)	1 µg/mL (≈ 1.93 µM)
O=C(Nc1cc(Cl)ccc1Oc1ccc(Br)c2ccccc12)c1cc(Cl)cc(I)c1O	≤ 0.03 µg/mL	< 0.03 µg/mL	8 µg/mL (≈ 12.7 µM)	16 µg/mL (≈ 25.4 µM)	16 µg/mL (≈ 25.4 µM)	16 µg/mL (≈ 25.4 µM)	16 µg/mL (≈ 25.4 µM)	0.5 µg/mL (≈ 0.795 µM)	100 µM	≤ 0.03 µg/mL	4 µg/mL (≈ 6.36 µM)	8 µg/mL (≈ 12.7 µM)
O=C(Nc1ccc(Oc2ccc(Br)c3ccccc23)c(Cl)c1)c1cc(Br)cc(Br)c1O	≤ 0.03 µg/mL	< 0.03 µg/mL	8 µg/mL (≈ 12.8 µM)	16 µg/mL (≈ 25.5 µM)	16 µg/mL (≈ 25.5 µM)	16 µg/mL (≈ 25.5 µM)	16 µg/mL (≈ 25.5 µM)	0.5 µg/mL (≈ 0.798 µM)	100 µM	≤ 0.03 µg/mL	≤ 2 µg/mL	4 µg/mL (≈ 6.38 µM)
O=C(Nc1ccc(Oc2ccc(Cl)c3cccnc23)c(Cl)c1)c1cc(Br)cc(Br)c1O	≤ 0.03 µg/mL	< 0.03 µg/mL	8 µg/mL (≈ 13.7 µM)	16 µg/mL (≈ 27.4 µM)	16 µg/mL (≈ 27.4 µM)	16 µg/mL (≈ 27.4 µM)	16 µg/mL (≈ 27.4 µM)	0.5 µg/mL (≈ 0.858 µM)	100 µM	≤ 0.03 µg/mL	32 µg/mL (≈ 54.9 µM)	16 µg/mL (≈ 27.4 µM)
O=C(c1ccc(Cl)cc1)c1ccc(NC(=O)c2cc(Br)cc(Br)c2O)cc1Cl	≤ 0.03 µg/mL	< 0.03 µg/mL	8 µg/mL (≈ 14.7 µM)	16 µg/mL (≈ 29.4 µM)	16 µg/mL (≈ 29.4 µM)	16 µg/mL (≈ 29.4 µM)	16 µg/mL (≈ 29.4 µM)	0.5 µg/mL (≈ 0.919 µM)	100 µM	≤ 0.03 µg/mL	4 µg/mL (≈ 7.35 µM)	≤ 2 µg/mL
O=C(Nc1cc(Cl)ccc1Oc1cccc2c(Br)cccc12)c1cc(Cl)cc(Br)c1O	≤ 0.03 µg/mL	< 0.03 µg/mL	8 µg/mL (≈ 13.7 µM)	16 µg/mL (≈ 27.5 µM)	16 µg/mL (≈ 27.5 µM)	16 µg/mL (≈ 27.5 µM)	16 µg/mL (≈ 27.5 µM)	0.5 µg/mL (≈ 0.859 µM)	100 µM	≤ 0.03 µg/mL	≤ 2 µg/mL	4 µg/mL (≈ 6.87 µM)
O=C(Nc1ccc(Oc2cc3ccccc3cc2Cl)c(Cl)c1)c1cc(Br)cc(Br)c1O	≤ 0.03 µg/mL	< 0.03 µg/mL	8 µg/mL (≈ 13.7 µM)	16 µg/mL (≈ 27.5 µM)	16 µg/mL (≈ 27.5 µM)	16 µg/mL (≈ 27.5 µM)	16 µg/mL (≈ 27.5 µM)	0.5 µg/mL (≈ 0.859 µM)	100 µM	≤ 0.03 µg/mL	4 µg/mL (≈ 6.87 µM)	4 µg/mL (≈ 6.87 µM)
O=C(Nc1ccc(Sc2nc3ccccc3s2)c(Cl)c1)c1cc(Cl)cc(Cl)c1O	≤ 0.03 µg/mL	< 0.03 µg/mL	8 µg/mL (≈ 16.6 µM)	16 µg/mL (≈ 33.2 µM)	16 µg/mL (≈ 33.2 µM)	16 µg/mL (≈ 33.2 µM)	16 µg/mL (≈ 33.2 µM)	0.5 µg/mL (≈ 1.04 µM)	> 100 µM	≤ 0.03 µg/mL	4 µg/mL (≈ 8.3 µM)	8 µg/mL (≈ 16.6 µM)
O=C(Nc1ccc(Oc2ccc3ccccc3c2Cl)c(Cl)c1)c1cc(Cl)cc(Br)c1O	≤ 0.03 µg/mL	< 0.03 µg/mL	8 µg/mL (≈ 14.9 µM)	16 µg/mL (≈ 29.8 µM)	16 µg/mL (≈ 29.8 µM)	16 µg/mL (≈ 29.8 µM)	16 µg/mL (≈ 29.8 µM)	0.5 µg/mL (≈ 0.93 µM)	100 µM	≤ 0.03 µg/mL	≤ 2 µg/mL	≤ 2 µg/mL
O=C(Nc1ccc(Oc2cc3ccccc3cc2Cl)c(Cl)c1)c1cc(Cl)cc(I)c1O	≤ 0.03 µg/mL	< 0.03 µg/mL	8 µg/mL (≈ 13.7 µM)	16 µg/mL (≈ 27.4 µM)	16 µg/mL (≈ 27.4 µM)	16 µg/mL (≈ 27.4 µM)	16 µg/mL (≈ 27.4 µM)	0.5 µg/mL (≈ 0.855 µM)	> 100 µM	≤ 0.03 µg/mL	≤ 2 µg/mL	4 µg/mL (≈ 6.84 µM)
O=C(Nc1cc(Cl)cc(C(=O)c2ccc(Cl)cc2)c1Cl)c1cc(Cl)cc(Br)c1O	0.5 µg/mL (≈ 0.936 µM)	< 0.03 µg/mL	8 µg/mL (≈ 15 µM)	16 µg/mL (≈ 30 µM)	16 µg/mL (≈ 30 µM)	16 µg/mL (≈ 30 µM)	16 µg/mL (≈ 30 µM)	0.5 µg/mL (≈ 0.936 µM)	100 µM	1 µg/mL (≈ 1.87 µM)	0.5 µg/mL (≈ 0.936 µM)	0.5 µg/mL (≈ 0.936 µM)
O=C(Nc1ccc(Oc2ccc3ccccc3c2Cl)c(Cl)c1)c1cc(Br)cc(Br)c1O	≤ 0.03 µg/mL	< 0.03 µg/mL	8 µg/mL (≈ 13.7 µM)	16 µg/mL (≈ 27.5 µM)	16 µg/mL (≈ 27.5 µM)	16 µg/mL (≈ 27.5 µM)	16 µg/mL (≈ 27.5 µM)	0.5 µg/mL (≈ 0.859 µM)	100 µM	≤ 0.03 µg/mL	≤ 2 µg/mL	≤ 2 µg/mL
O=C(Nc1cc(Cl)ccc1Oc1ccc(Cl)c2ccccc12)c1cc(Cl)cc(Br)c1O	≤ 0.03 µg/mL	< 0.03 µg/mL	8 µg/mL (≈ 14.9 µM)	16 µg/mL (≈ 29.8 µM)	16 µg/mL (≈ 29.8 µM)	16 µg/mL (≈ 29.8 µM)	16 µg/mL (≈ 29.8 µM)	0.5 µg/mL (≈ 0.93 µM)	100 µM	≤ 0.03 µg/mL	16 µg/mL (≈ 29.8 µM)	8 µg/mL (≈ 14.9 µM)
O=C(Nc1ccc(Sc2nc3ccccc3s2)c(Cl)c1)c1cc(Br)cc(Br)c1O	≤ 0.03 µg/mL	< 0.03 µg/mL	8 µg/mL (≈ 14 µM)	16 µg/mL (≈ 28 µM)	16 µg/mL (≈ 28 µM)	16 µg/mL (≈ 28 µM)	16 µg/mL (≈ 28 µM)	0.5 µg/mL (≈ 0.876 µM)	100 µM	≤ 0.03 µg/mL	≤ 2 µg/mL	4 µg/mL (≈ 7.01 µM)
O=C(c1ccc(Cl)cc1)c1cc(NC(=O)c2cc(I)cc(I)c2O)ccc1Cl	≤ 0.03 µg/mL	< 0.03 µg/mL	8 µg/mL (≈ 12.5 µM)	16 µg/mL (≈ 25.1 µM)	16 µg/mL (≈ 25.1 µM)	16 µg/mL (≈ 25.1 µM)	16 µg/mL (≈ 25.1 µM)	0.5 µg/mL (≈ 0.784 µM)	100 µM	≤ 0.03 µg/mL	4 µg/mL (≈ 6.27 µM)	≤ 2 µg/mL
O=C(c1ccccc1)c1cc(NC(=O)c2cc(Br)cc(Br)c2O)ccc1Cl	1 µg/mL (≈ 1.96 µM)	< 0.03 µg/mL	8 µg/mL (≈ 15.7 µM)	16 µg/mL (≈ 31.4 µM)	16 µg/mL (≈ 31.4 µM)	16 µg/mL (≈ 31.4 µM)	16 µg/mL (≈ 31.4 µM)	0.5 µg/mL (≈ 0.981 µM)	100 µM	2 µg/mL (≈ 3.92 µM)	1 µg/mL (≈ 1.96 µM)	1 µg/mL (≈ 1.96 µM)
O=C(Nc1cc(Cl)cc(C(=O)c2ccccc2)c1Cl)c1cc(Br)cc(Br)c1O	4 µg/mL (≈ 7.35 µM)	< 0.03 µg/mL	8 µg/mL (≈ 14.7 µM)	16 µg/mL (≈ 29.4 µM)	16 µg/mL (≈ 29.4 µM)	16 µg/mL (≈ 29.4 µM)	16 µg/mL (≈ 29.4 µM)	0.5 µg/mL (≈ 0.919 µM)	100 µM	4 µg/mL (≈ 7.35 µM)	8 µg/mL (≈ 14.7 µM)	1 µg/mL (≈ 1.84 µM)
O=C(Nc1ccc(Oc2ccc3ccccc3c2Cl)c(Cl)c1)c1cc(I)cc(I)c1O	≤ 0.03 µg/mL	< 0.03 µg/mL	8 µg/mL (≈ 11.8 µM)	16 µg/mL (≈ 23.7 µM)	16 µg/mL (≈ 23.7 µM)	16 µg/mL (≈ 23.7 µM)	16 µg/mL (≈ 23.7 µM)	0.5 µg/mL (≈ 0.74 µM)	> 100 µM	≤ 0.03 µg/mL	8 µg/mL (≈ 11.8 µM)	8 µg/mL (≈ 11.8 µM)
